Each structure is given as a SMILES string. In brackets after ≈: the same amount, converted by molar mass. A value given as a limit tells only on which side of the number the result lay.

The IC50 is the concentration at which inhibition is half-maximal. A high value points to lower potency. The inhibition is the relative decrease from the control value, in per cent.

Assay [1] deals with Candida albicans. The assay is described as follows: In vitro inhibition of yeast-to-hypha transition in candida albicans. It counts as functional, organism-based.
The test system of assay [2] is Candida albicans. The assay can be described thus: In vitro inhibition of yeast cell growth of candida albicans. In kind it is functional, organism-based.
For assay [3], the system named is Candida albicans. The assay can be described thus: In vitro inhibition of yeast-to-hypha transition in candida albicans; No inhibition. In kind it is functional, organism-based.
In assay [4] the test system is Candida albicans. The assay is described as follows: In vitro inhibition of yeast cell growth of candida albicans; No inhibition. In kind it is functional, organism-based.
Assay [5] deals with Candida albicans. The assay is described as follows: In vitro inhibition of yeast cell growth of candida albicans at a concentration of 100 ug/mL. It counts as functional.
Assay [6] deals with Candida albicans. The assay is described as follows: In vitro inhibition of yeast-to-hypha transition in candida albicans at a concentration of 100 ug/mL. It counts as functional. In outline: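 C. albicans ATCC 10231 grown 48 h at 30 °C in YPD, washed twice in sterile water. DMSO stocks diluted in glucose salts (GS) medium, final DMSO below 0.5%. Cells at 10^5 cells/mL in GS with compound, 4 h at 37 °C. Yeast vs hypha (germ tube) percentages counted microscopically on 200 cells from triplicate dishes, relative to 0.5% DMSO control. Highest concentration tested.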

For the compound `CC(C)=CCC/C(C)=C/CC/C(C)=C/C(N)=O`, the IC50 in assay [1] is 20.7 µg/mL (≈ 88 µM); in assay [2] it was 26.3 µg/mL (≈ 112 µM).

For `CC(C)=CCC/C(C)=C/CC/C(C)=C/COC(=O)/C=C(\C)CC/C=C(\C)CCC=C(C)C`, the IC50 in assay [3] and in assay [4] was > 100 µg/mL each time.

With `C=CCOC(=O)/C=C(\C)CC/C=C(\C)CCC=C(C)C`, the IC50 in assay [3] and in assay [4] was > 100 µg/mL each time.

Turning to `CC(C)=CCC/C(C)=C/CC/C(C)=C/C(=O)N1CCOCC1`, the IC50 in assay [1] is 41 µg/mL (≈ 134 µM); in assay [2], 87.5 µg/mL (≈ 286 µM).

In the case of `CC(C)=CCC/C(C)=C/C(=O)O`, in assay [3], the IC50 is > 100 µg/mL. In assay [5], this compound returned an inhibition at 100 µg/mL of 57%.

On to `CC(C)=CCC/C(C)=C/CC/C(C)=C\C(=O)O`, for which the IC50 in assay [4] is > 100 µg/mL. In assay [6], this compound came in with an inhibition at 100 µg/mL of 18%.

Turning to `CC(C)=CCC/C(C)=C/CC/C(C)=C/C(=O)N(C)C`, the IC50 in assay [1] turned out to be 16.9 µg/mL (≈ 64.3 µM); in assay [2] it was 43.7 µg/mL (≈ 166 µM).

With `COC(=O)/C=C(\C)CC/C=C(\C)CCC=C(C)C`, the IC50 in assay [3] and in assay [4] was > 100 µg/mL in each case.

With `C=CCNC(=O)/C=C(\C)CC/C=C(\C)CCC=C(C)C`, the IC50 in assay [3] and in assay [4] was > 100 µg/mL each time.

Turning to `CC(C)=CCC/C(C)=C/CC/C(C)=C/C(=O)OC/C=C(\C)CCC=C(C)C`, the IC50 in assay [3] and in assay [4] was > 100 µg/mL throughout.

Consider `CC(C)=CCC/C(C)=C/CC/C(C)=C/C(=O)OCC=C(C)C`, for which the IC50 in assay [3] and in assay [4] was > 100 µg/mL in each case.

`CNC(=O)/C=C(\C)CC/C=C(\C)CCC=C(C)C`: the IC50 in assay [3] and in assay [4] was > 100 µg/mL in each case.

Regarding `CC(C)=CCC/C(C)=C/CC/C(C)=C/C(=O)OC/C=C/c1ccccc1`, the IC50 in assay [3] and in assay [4] was > 100 µg/mL in each case.

With `CC(C)=CCC/C(C)=C/CC/C(C)=C/C(=O)O`, the IC50 in assay [4] is > 100 µg/mL; in assay [1] it was 4.56 µg/mL (≈ 19.3 µM).

Consider `CC(C)=CCC/C(C)=C/CC/C(C)=C/C(=O)OCc1ccccc1`, for which the IC50 in assay [3] and in assay [4] was > 100 µg/mL throughout.

As for `CC(C)=CCC/C(C)=C/CC/C(C)=C/CO` [FARNESOL], the inhibition at 100 µg/mL in assay [5] was determined as 35%. This compound also showed an IC50 in assay [1] of 2.82 µg/mL (≈ 12.7 µM).

In the case of `CC(C)=CCC/C(C)=C/CC/C(C)=C/CC/C(C)=C/C(=O)O` [GERANYLGERANOIC ACID], the IC50 in assay [3] and in assay [4] was > 100 µg/mL each time.

These data come from ChEMBL document CHEMBL1135243, “Evaluation of morphogenic regulatory activity of farnesoic acid and its derivatives against Candida albicans dimorphism” (Bioorg Med Chem Lett, 2002).
